{"source": "ChEMBL document CHEMBL1212799", "about": "(2010)", "assay_type_in_all_cases": "functional", "key": {"Klebsiella pneumoniae [1]": {"test_system": "Klebsiella pneumoniae", "experiment": "fT>MIC in Klebsiella pneumoniae isolate 360 at 2 gram for every 8 hrs administered as 3 hrs infusion measured over 16-24 hrs in in vitro pharmcodynamic model", "procedure,_shortened": "(§1)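 Samples assayed by HPLC (linear 0.25–40 µg/ml). Time free drug stayed above the modal triplicate broth-microdilution MIC (CLSI) calculated for each 8-h interval.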"}, "Pseudomonas aeruginosa [2]": {"test_system": "Pseudomonas aeruginosa", "experiment": "fT>MIC in Pseudomonas aeruginosa isolate 762 at 2 gram for every 8 hrs administered as 3 hrs infusion over 24 hrs in in vitro pharmcodynamic model"}, "Pseudomonas aeruginosa [3]": {"test_system": "Pseudomonas aeruginosa", "experiment": "fT>MIC in Pseudomonas aeruginosa isolate 988 at 2 gram for every 8 hrs administered as 3 hrs infusion over 24 hrs in in vitro pharmcodynamic model"}, "Pseudomonas aeruginosa [4]": {"test_system": "Pseudomonas aeruginosa", "experiment": "fT>MIC in Pseudomonas aeruginosa isolate 1030 at 2 gram for every 8 hrs administered as 3 hrs infusion over 24 hrs in in vitro pharmcodynamic model"}, "Klebsiella pneumoniae [5]": {"test_system": "Klebsiella pneumoniae", "experiment": "fT>MIC in Klebsiella pneumoniae isolate 377 at 2 gram for every 8 hrs administered as 3 hrs infusion measured over 16-24 hrs in in vitro pharmcodynamic model"}, "Pseudomonas aeruginosa [6]": {"test_system": "Pseudomonas aeruginosa", "experiment": "fT>MIC in Pseudomonas aeruginosa isolate 1177 at 2 gram for every 8 hrs administered as 3 hrs infusion measured over 0-8 hrs in in vitro pharmcodynamic model"}, "Pseudomonas aeruginosa [7]": {"test_system": "Pseudomonas aeruginosa", "experiment": "fT>MIC in Pseudomonas aeruginosa isolate 762 at 2 gram for every 8 hrs administered as 3 hrs infusion measured over 0-8 hrs in in vitro pharmcodynamic model"}, "Klebsiella pneumoniae [8]": {"test_system": "Klebsiella pneumoniae", "experiment": "fT>MIC in Klebsiella pneumoniae isolate 368 at 2 gram for every 8 hrs administered as 3 hrs infusion measured over 16-24 hrs in in vitro pharmcodynamic model"}, "Pseudomonas aeruginosa [9]": {"test_system": "Pseudomonas aeruginosa", "experiment": "fT>MIC in Pseudomonas aeruginosa isolate 1038 at 2 gram for every 8 hrs administered as 3 hrs infusion over 24 hrs in in vitro pharmcodynamic model"}, "Klebsiella pneumoniae [10]": {"test_system": "Klebsiella pneumoniae", "experiment": "fT>MIC in Klebsiella pneumoniae isolate 361 at 2 gram for every 8 hrs administered as 3 hrs infusion measured over 8-16 hrs in in vitro pharmcodynamic model", "procedure,_shortened": "as §1"}, "Klebsiella pneumoniae [11]": {"test_system": "Klebsiella pneumoniae", "experiment": "fT>MIC in Klebsiella pneumoniae isolate 328A at 2 gram for every 8 hrs administered as 3 hrs infusion measured over 0-8 hrs in in vitro pharmcodynamic model", "procedure,_shortened": "as §1"}, "Klebsiella pneumoniae [12]": {"test_system": "Klebsiella pneumoniae", "experiment": "fT>MIC in Klebsiella pneumoniae isolate 354 at 2 gram for every 8 hrs administered as 3 hrs infusion over 24 hrs in in vitro pharmcodynamic model", "procedure,_shortened": "as §1"}, "Klebsiella pneumoniae [13]": {"test_system": "Klebsiella pneumoniae", "experiment": "fT>MIC in Klebsiella pneumoniae isolate 334 at 2 gram for every 8 hrs administered as 3 hrs infusion over 24 hrs in in vitro pharmcodynamic model", "procedure,_shortened": "as §1"}, "Klebsiella pneumoniae [14]": {"test_system": "Klebsiella pneumoniae", "experiment": "fT>MIC in Klebsiella pneumoniae isolate 377 at 2 gram for every 8 hrs administered as 3 hrs infusion measured over 8-16 hrs in in vitro pharmcodynamic model"}, "Pseudomonas aeruginosa [15]": {"test_system": "Pseudomonas aeruginosa", "experiment": "fT>MIC in Pseudomonas aeruginosa isolate 896 at 2 gram for every 8 hrs administered as 3 hrs infusion over 24 hrs in in vitro pharmcodynamic model"}, "Klebsiella pneumoniae [16]": {"test_system": "Klebsiella pneumoniae", "experiment": "Antibacterial activity against Klebsiella pneumoniae isolate 368 assessed as reduction of bacterial count at 32 ug/ml within 6 hrs in vitro pharmacodynamic model"}, "Klebsiella pneumoniae [17]": {"test_system": "Klebsiella pneumoniae", "experiment": "fT>MIC in Klebsiella pneumoniae isolate 351 at 2 gram for every 8 hrs administered as 3 hrs infusion measured over 0-8 hrs in in vitro pharmcodynamic model", "procedure,_shortened": "as §1"}, "Pseudomonas aeruginosa [18]": {"test_system": "Pseudomonas aeruginosa", "experiment": "fT>MIC in Pseudomonas aeruginosa isolate 1038 at 2 gram for every 8 hrs administered as 3 hrs infusion measured over 0-8 hrs in in vitro pharmcodynamic model"}, "Klebsiella pneumoniae [19]": {"test_system": "Klebsiella pneumoniae", "experiment": "fT>MIC in Klebsiella pneumoniae isolate 375 at 2 gram for every 8 hrs administered as 3 hrs infusion measured over 0-8 hrs in in vitro pharmcodynamic model"}, "Klebsiella pneumoniae [20]": {"test_system": "Klebsiella pneumoniae", "experiment": "Antibacterial activity against Klebsiella pneumoniae isolate 375 in vitro pharmacodynamic model", "procedure,_shortened": "(§2)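 Simulated peak 38.4 µg/ml, trough 3.04 µg/ml. CAMHB at 37°C, 10^6 CFU/ml from overnight culture, drug started at 0.5 h. Two treated models plus one growth control. Change in log10 CFU/ml over 24 h on blood agar. Detection limit 10^1 CFU/ml.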"}, "Pseudomonas aeruginosa [21]": {"test_system": "Pseudomonas aeruginosa", "experiment": "fT>MIC in Pseudomonas aeruginosa isolate 1177 at 2 gram for every 8 hrs administered as 3 hrs infusion over 24 hrs in in vitro pharmcodynamic model"}, "Klebsiella pneumoniae [22]": {"test_system": "Klebsiella pneumoniae", "experiment": "fT>MIC in Klebsiella pneumoniae isolate 328A at 2 gram for every 8 hrs administered as 3 hrs infusion measured over 8-16 hrs in in vitro pharmcodynamic model", "procedure,_shortened": "as §1"}, "Pseudomonas aeruginosa [23]": {"test_system": "Pseudomonas aeruginosa", "experiment": "Antibacterial activity against Pseudomonas aeruginosa isolate 1038 assessed as reduction of bacterial count at 8 ug/ml within 6 hrs in vitro pharmacodynamic model"}, "Klebsiella pneumoniae [24]": {"test_system": "Klebsiella pneumoniae", "experiment": "fT>MIC in Klebsiella pneumoniae isolate 357 at 2 gram for every 8 hrs administered as 3 hrs infusion measured over 8-16 hrs in in vitro pharmcodynamic model", "procedure,_shortened": "as §1"}, "Klebsiella pneumoniae [25]": {"test_system": "Klebsiella pneumoniae", "experiment": "Antibacterial activity against Klebsiella pneumoniae isolate 357 assessed as reduction of bacterial count at 16 ug/ml within 6 hrs in vitro pharmacodynamic model"}, "Klebsiella pneumoniae [26]": {"test_system": "Klebsiella pneumoniae", "experiment": "fT>MIC in Klebsiella pneumoniae isolate 361 at 2 gram for every 8 hrs administered as 3 hrs infusion measured over 16-24 hrs in in vitro pharmcodynamic model", "procedure,_shortened": "as §1"}, "Klebsiella pneumoniae [27]": {"test_system": "Klebsiella pneumoniae", "experiment": "Antibacterial activity against Klebsiella pneumoniae isolate 360 assessed as reduction of bacterial count at 16 ug/ml within 6 hrs in vitro pharmacodynamic model"}, "Klebsiella pneumoniae [28]": {"test_system": "Klebsiella pneumoniae", "experiment": "Antibacterial activity against Klebsiella pneumoniae isolate 334 assessed as reduction of bacterial count at 32 ug/ml within 6 hrs in vitro pharmacodynamic model"}, "Klebsiella pneumoniae [29]": {"test_system": "Klebsiella pneumoniae", "experiment": "fT>MIC in Klebsiella pneumoniae isolate 361 at 2 gram for every 8 hrs administered as 3 hrs infusion over 24 hrs in in vitro pharmcodynamic model", "procedure,_shortened": "as §1"}, "Klebsiella pneumoniae [30]": {"test_system": "Klebsiella pneumoniae", "experiment": "Antibacterial activity against Klebsiella pneumoniae isolate 328A in vitro pharmacodynamic model", "procedure,_shortened": "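Inoculum 10^6 CFU/ml; dosing began 0.5 h after inoculation. Two treated models plus one untreated control per isolate; blood-agar counts; change in log10 CFU/ml over 24 h (detection limit 10^1); drug levels checked by HPLC.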"}, "Klebsiella pneumoniae [31]": {"test_system": "Klebsiella pneumoniae", "experiment": "fT>MIC in Klebsiella pneumoniae isolate 361 at 2 gram for every 8 hrs administered as 3 hrs infusion measured over 0-8 hrs in in vitro pharmcodynamic model", "procedure,_shortened": "as §1"}, "Pseudomonas aeruginosa [32]": {"test_system": "Pseudomonas aeruginosa", "experiment": "Antibacterial activity against Pseudomonas aeruginosa isolate 1038 in vitro pharmacodynamic model", "procedure,_shortened": "as §2"}, "Klebsiella pneumoniae [33]": {"test_system": "Klebsiella pneumoniae", "experiment": "fT>MIC in Klebsiella pneumoniae isolate 357 at 2 gram for every 8 hrs administered as 3 hrs infusion over 24 hrs in in vitro pharmcodynamic model", "procedure,_shortened": "as §1"}, "Klebsiella pneumoniae [34]": {"test_system": "Klebsiella pneumoniae", "experiment": "fT>MIC in Klebsiella pneumoniae isolate 357 at 2 gram for every 8 hrs administered as 3 hrs infusion measured over 0-8 hrs in in vitro pharmcodynamic model", "procedure,_shortened": "as §1"}, "Pseudomonas aeruginosa [35]": {"test_system": "Pseudomonas aeruginosa", "experiment": "fT>MIC in Pseudomonas aeruginosa isolate 988 at 2 gram for every 8 hrs administered as 3 hrs infusion measured over 0-8 hrs in in vitro pharmcodynamic model"}, "Klebsiella pneumoniae [36]": {"test_system": "Klebsiella pneumoniae", "experiment": "fT>MIC in Klebsiella pneumoniae isolate 334 at 2 gram for every 8 hrs administered as 3 hrs infusion measured over 16-24 hrs in in vitro pharmcodynamic model", "procedure,_shortened": "as §1"}, "Pseudomonas aeruginosa [37]": {"test_system": "Pseudomonas aeruginosa", "experiment": "fT>MIC in Pseudomonas aeruginosa isolate 988 at 2 gram for every 8 hrs administered as 3 hrs infusion measured over 16-24 hrs in in vitro pharmcodynamic model"}, "Pseudomonas aeruginosa [38]": {"test_system": "Pseudomonas aeruginosa", "experiment": "fT>MIC in Pseudomonas aeruginosa isolate 762 at 2 gram for every 8 hrs administered as 3 hrs infusion measured over 8-16 hrs in in vitro pharmcodynamic model"}}}
{"smiles": "C[C@@H](O)[C@H]1C(=O)N2C(C(=O)O)=C(S[C@@H]3CN[C@H](C(=O)N(C)C)C3)[C@H](C)[C@H]12", "note": "[MEROPENEM]", "values": [{"measurement": "fT>MIC", "setting": "Klebsiella pneumoniae [1]", "result": 0, "unit": "%"}, {"measurement": "fT>MIC", "setting": "Pseudomonas aeruginosa [2]", "result": 47, "unit": "%"}, {"measurement": "fT>MIC", "setting": "Pseudomonas aeruginosa [3]", "result": 47, "unit": "%"}, {"measurement": "fT>MIC", "setting": "Pseudomonas aeruginosa [4]", "result": 69, "unit": "%"}, {"measurement": "fT>MIC", "setting": "Klebsiella pneumoniae [5]", "result": 100, "unit": "%"}, {"measurement": "fT>MIC", "setting": "Pseudomonas aeruginosa [6]", "result": 75, "unit": "%"}, {"measurement": "fT>MIC", "setting": "Pseudomonas aeruginosa [7]", "result": 50, "unit": "%"}, {"measurement": "fT>MIC", "setting": "Klebsiella pneumoniae [8]", "result": 0, "unit": "%"}, {"measurement": "fT>MIC", "setting": "Pseudomonas aeruginosa [9]", "result": 69, "unit": "%"}, {"measurement": "fT>MIC", "setting": "Klebsiella pneumoniae [10]", "result": 0, "unit": "%"}, {"measurement": "fT>MIC", "setting": "Klebsiella pneumoniae [11]", "result": 69, "unit": "%"}, {"measurement": "fT>MIC", "setting": "Klebsiella pneumoniae [12]", "result": 69, "unit": "%"}, {"measurement": "fT>MIC", "setting": "Klebsiella pneumoniae [13]", "result": 16, "unit": "%"}, {"measurement": "fT>MIC", "setting": "Klebsiella pneumoniae [14]", "result": 100, "unit": "%"}, {"measurement": "fT>MIC", "setting": "Pseudomonas aeruginosa [15]", "result": 47, "unit": "%"}, {"measurement": "log10cfu", "setting": "Klebsiella pneumoniae [16]", "result": ">3"}, {"measurement": "fT>MIC", "setting": "Klebsiella pneumoniae [17]", "result": 69, "unit": "%"}, {"measurement": "fT>MIC", "setting": "Pseudomonas aeruginosa [18]", "result": 94, "unit": "%"}, {"measurement": "fT>MIC", "setting": "Klebsiella pneumoniae [19]", "result": 0, "unit": "%"}, {"measurement": "MIC", "setting": "Klebsiella pneumoniae [20]", "result": 32, "unit": "µg/mL"}, {"measurement": "fT>MIC", "setting": "Pseudomonas aeruginosa [21]", "result": 69, "unit": "%"}, {"measurement": "fT>MIC", "setting": "Klebsiella pneumoniae [22]", "result": 72, "unit": "%"}, {"measurement": "log10cfu", "setting": "Pseudomonas aeruginosa [23]", "result": ">=3"}, {"measurement": "fT>MIC", "setting": "Klebsiella pneumoniae [24]", "result": 0, "unit": "%"}, {"measurement": "log10cfu", "setting": "Klebsiella pneumoniae [25]", "result": ">3"}, {"measurement": "fT>MIC", "setting": "Klebsiella pneumoniae [26]", "result": 0, "unit": "%"}, {"measurement": "log10cfu", "setting": "Klebsiella pneumoniae [27]", "result": ">3"}, {"measurement": "log10cfu", "setting": "Klebsiella pneumoniae [28]", "result": ">3"}, {"measurement": "fT>MIC", "setting": "Klebsiella pneumoniae [29]", "result": 0, "unit": "%"}, {"measurement": "MIC", "setting": "Klebsiella pneumoniae [30]", "result": 8, "unit": "µg/mL"}, {"measurement": "fT>MIC", "setting": "Klebsiella pneumoniae [31]", "result": 0, "unit": "%"}, {"measurement": "MIC", "setting": "Pseudomonas aeruginosa [32]", "result": 8, "unit": "µg/mL"}, {"measurement": "fT>MIC", "setting": "Klebsiella pneumoniae [33]", "result": 47, "unit": "%"}, {"measurement": "fT>MIC", "setting": "Klebsiella pneumoniae [34]", "result": 12, "unit": "%"}, {"measurement": "fT>MIC", "setting": "Pseudomonas aeruginosa [35]", "result": 47, "unit": "%"}, {"measurement": "fT>MIC", "setting": "Klebsiella pneumoniae [36]", "result": 0, "unit": "%"}, {"measurement": "fT>MIC", "setting": "Pseudomonas aeruginosa [37]", "result": 38, "unit": "%"}, {"measurement": "fT>MIC", "setting": "Pseudomonas aeruginosa [38]", "result": 63, "unit": "%"}]}
